Data as given in ChEMBL document CHEMBL4622977, “A CNS-Targeting Prodrug Strategy for Nuclear Receptor Modulators” (J Med Chem, 2020).

What was measured:
[1] = Prodrug conversion in C57BL/6 mouse brain assessed as 4-chlorobenzoate formation at 9.14 umol/kg, ip measured up to 6 hrs by LC-MS/MS analysis; format: ADME, organism-based; conditions: in vivo, BLD = below limit of detection
In short: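 Male C57BL/6 mice (n=3) received prodrug at […] i.p. in DMSO. Brain was collected at 0.5, 2 and 6 h. The 4-chlorobenzoate cleavage product was sought by LC-MS/MS against a vehicle-brain standard curve with d₆-sobetirome internal standard; the limit was LoQ.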

[2] = AUC (0.5 to 6 hrs) in C57BL/6 mouse serum assessed as bezafibrate level at 9.14 umol/kg, ip by LC-MS/MS analysis; format: ADME, organism-based; design: dose 9.14 umol/kg, time upper 6 hr, time lower 0.5 hr, route intraperitoneal; conditions: in vivo
In short: (§1)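 Male wild-type C57BL/6 mice (8−10 weeks, n=3 per time point) received parent drug or equimolar prodrug at […] i.p. in DMSO. Brain and serum were collected at 0.5, 2 and 6 h. Parent acid was quantified by LC-MS/MS against vehicle-tissue standard curves with d₆-sobetirome internal standard. AUC0.5–6 h was computed from the time course; mean ± SEM.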

[3] = AUC (0.5 to 6 hrs) in C57BL/6 mouse brain assessed as bezafibrate level at 9.14 umol/kg, ip by LC-MS/MS analysis; format: ADME, organism-based; design: time 0.5-6 hr, dose 9.14 umol/kg, route intraperitoneal; conditions: in vivo; in short: as §1
[4] = Prodrug conversion in C57BL/6 mouse brain assessed as bezafibrate level at 9.14 umol/kg, ip measured after 1 hr in presence of FAAH inhibitor PF-3845 by LC-MS/MS analysis; format: ADME, organism-based; conditions: in vivo
In short: (§2)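 Male C57BL/6 mice (n=3) received PF-3845 at 1 mg/kg i.p., then prodrug at […] i.p. 1 h later; comparators received prodrug alone. Vehicle was DMSO. Whole brain was taken 1 h after prodrug and homogenized in water with d₆-sobetirome internal standard. It was extracted with EtOAc/MeCN and parent acid was measured by LC-MS/MS; mean ± SEM, 2-tailed unpaired t test.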

[5] = Renal toxicity in C57BL/6 mouse assessed effect on Fasn gene expression in kidney at 9.14 umol/kg, ip administered once daily for 7 days by Trizol reagent based RT-qPCR analysis; format: organism-based; conditions: in vivo, 168 h
In short: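 Male C57BL/6 mice (n=5) were dosed once daily for 7 days i.p. with parent drug at […], equimolar prodrug, or vehicle. The vehicle was 1:1:8 Kolliphor:NMP:water. Target gene expression was compared between groups per tissue by 2-tailed unpaired t test.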

[6] = molecular target: T1, Fatty-acid amide hydrolase 2 (Homo sapiens, UniProt Q6GMR7); assay: Substrate activity at FAAH2 in human brain S9 fraction assessed as bezafibrate level at 100 uM measured after 15 mins by LC-MS/MS analysis; format: ADME, subcellular; conditions: s9, 0.25 h
T1 sequence (Q6GMR7 whole entry): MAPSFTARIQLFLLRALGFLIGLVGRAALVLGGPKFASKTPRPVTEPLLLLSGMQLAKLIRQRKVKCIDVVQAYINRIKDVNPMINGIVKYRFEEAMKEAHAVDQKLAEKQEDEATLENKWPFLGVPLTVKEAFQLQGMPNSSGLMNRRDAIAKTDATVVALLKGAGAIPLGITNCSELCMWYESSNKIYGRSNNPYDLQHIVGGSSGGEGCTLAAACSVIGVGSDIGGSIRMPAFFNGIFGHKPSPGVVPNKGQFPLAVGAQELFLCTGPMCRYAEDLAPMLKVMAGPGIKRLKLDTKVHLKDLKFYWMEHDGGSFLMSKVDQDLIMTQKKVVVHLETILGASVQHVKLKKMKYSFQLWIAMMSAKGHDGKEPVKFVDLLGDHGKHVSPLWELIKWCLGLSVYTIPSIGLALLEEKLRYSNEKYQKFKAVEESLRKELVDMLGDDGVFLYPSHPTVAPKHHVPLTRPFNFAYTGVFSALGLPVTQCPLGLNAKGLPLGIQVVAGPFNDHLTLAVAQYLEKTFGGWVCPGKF
In short: (§3)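 Human brain S9 at 1 mg/mL, with or without […] PF-3845, was prewarmed 5 min at 37 °C. It was incubated 15 min at 37 °C with 100 µM prodrug (final), then quenched with MeCN/DMF containing d₆-sobetirome. Parent acid was measured by LC-MS/MS. FAAH-dependent level = untreated sample (n=3) minus mean PF-3845 samples (n>2).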

[7] = Brain to serum concentration ratio, Kp of the compound in C57BL/6 mouse assessed as bezafibrate level at 9.14 umol/kg, ip by LC-MS/MS analysis; format: ADME, organism-based
In short: (§4)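 Brain-to-serum ratio Kp was calculated from brain and serum parent-drug AUC0.5–6 h (ng/g*h). These AUCs came from male C57BL/6 mice (n=3 per time point) given parent drug or equimolar prodrug at […] i.p. in DMSO, sampled at 0.5, 2 and 6 h. Parent acid was quantified by LC-MS/MS with d₆-sobetirome internal standard.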

[8] = molecular target: T2, Fatty-acid amide hydrolase 1 (Homo sapiens, UniProt O00519); assay: Substrate activity at FAAH1 in human brain S9 fraction assessed as 2-(3-chloro-4-((3-((7-propyl-3-(trifluoromethyl)-benzo[d]isoxazol-6-yl)oxy)propyl)thio)phenyl)acetic acid level at 100 uM measured after 15 mins by LC-MS/MS analysis; format: ADME, subcellular; conditions: s9, 0.25 h; in short: as §3
T2 sequence (O00519 whole entry): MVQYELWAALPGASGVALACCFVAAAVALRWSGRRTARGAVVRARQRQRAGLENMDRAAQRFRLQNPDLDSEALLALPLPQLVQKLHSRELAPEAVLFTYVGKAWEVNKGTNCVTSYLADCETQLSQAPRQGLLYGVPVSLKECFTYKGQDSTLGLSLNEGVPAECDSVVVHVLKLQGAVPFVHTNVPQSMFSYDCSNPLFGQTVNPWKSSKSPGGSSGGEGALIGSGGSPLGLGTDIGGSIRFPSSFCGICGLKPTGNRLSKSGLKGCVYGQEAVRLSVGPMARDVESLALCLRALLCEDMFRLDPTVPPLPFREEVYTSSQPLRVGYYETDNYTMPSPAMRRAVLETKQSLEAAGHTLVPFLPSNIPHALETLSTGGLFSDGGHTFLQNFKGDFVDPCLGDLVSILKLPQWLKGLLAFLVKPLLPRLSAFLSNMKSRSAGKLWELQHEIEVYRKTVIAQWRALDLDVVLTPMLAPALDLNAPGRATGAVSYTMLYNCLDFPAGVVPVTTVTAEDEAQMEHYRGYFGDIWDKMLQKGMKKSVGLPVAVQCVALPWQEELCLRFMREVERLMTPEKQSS

[9] = AUC (0.5 to 6 hrs) in C57BL/6 mouse serum assessed as 2-(3-chloro-4-((3-((7-propyl-3-(trifluoromethyl)-benzo[d]isoxazol-6-yl)oxy)propyl)thio)phenyl)acetic acid level at 9.14 umol/kg, ip by LC-MS/MS analysis; format: ADME, organism-based; design: dose 9.14 umol/kg, time 0.5-6 hr, route intraperitoneal; conditions: in vivo; in short: as §1
[10] = Prodrug conversion in C57BL/6 mouse brain assessed as 2-(3-chloro-4-((3-((7-propyl-3-(trifluoromethyl)-benzo[d]isoxazol-6-yl)oxy)propyl)thio)phenyl)acetic acid level at 9.14 umol/kg, ip measured after 1 hr in presence of FAAH inhibitor PF-3845 by LC-MS/MS analysis; format: ADME, organism-based; conditions: in vivo; in short: as §2
[11] = AUC (0.5 to 6 hrs) in C57BL/6 mouse brain assessed as 2-(3-chloro-4-((3-((7-propyl-3-(trifluoromethyl)-benzo[d]isoxazol-6-yl)oxy)propyl)thio)phenyl)acetic acid level at 9.14 umol/kg, ip by LC-MS/MS analysis; format: ADME, organism-based; design: time upper 6 hr, dose 9.14 umol/kg, time lower 0.5 hr, route intraperitoneal; conditions: in vivo; in short: as §1
[12] = Brain to serum concentration ratio, Kp of the compound in C57BL/6 mouse assessed as 2-(3-chloro-4-((3-((7-propyl-3-(trifluoromethyl)-benzo[d]isoxazol-6-yl)oxy)propyl)thio)phenyl)acetic acid level at 9.14 umol/kg, ip by LC-MS/MS analysis; format: ADME, organism-based; in short: as §4

## CNC(=O)C(C)(C)Oc1ccc(CCNC(=O)c2ccc(Cl)cc2)cc1
[1]
  Drug metabolism: Bld
[2]
  AUC: 470.6 ng·h/g
[3]
  AUC: 26.3 ng·h/g
[4]
  Drug metabolism: Metabolite_Notdetected
[5]
  Drug metabolism: Metabolite_Detected
[6]
  Drug metabolism: Metabolite_Detected
[7]
  Kp: 0.06

## CCCc1c(OCCCSc2ccc(CC(=O)NC)cc2Cl)ccc2c(C(F)(F)F)noc12
[8]
  Drug metabolism: Metabolite_Notdetected
[9]
  AUC: 276.5 ng·h/g
[10]
  Drug metabolism: Metabolite_Notdetected
[11]
  AUC: 12.64 ng·h/g
[12]
  Kp: 0.05
